Data set [1] deals with HEK293. The data set is described as follows: Cytotoxicity against human HEK293 cells assessed as reduction in cell viability measured after 72 hrs by SRB assay. The format is ADME, cell-based. As to conditions: HEK293, 72 h.
Data set [2] has as its system A-375. In words: Cytotoxicity against human A-375 cells assessed as reduction in cell viability measured after 72 hrs by SRB assay. The format is functional, cell-based. As to conditions: A-375, 72 h. A general note: Sulforhodamine B stains cellular protein and so reports cell mass.
The test system of data set [3] is HT-29. The data set is described as follows: Cytotoxicity against human HT-29 cells assessed as reduction in cell viability measured after 72 hrs by SRB assay. The format is functional, cell-based. The note with it: HT-29, 72 h.
Data set [4] deals with MCF7. In words: Cytotoxicity against human MCF7 cells assessed as reduction in cell viability measured after 72 hrs by SRB assay. The format is functional, cell-based. The note with it: MCF7, 72 h.
The test system of data set [5] is A2780. In words: Cytotoxicity against human A2780 cells assessed as reduction in cell viability measured after 72 hrs by SRB assay. The format is functional, cell-based. As to conditions: A2780, 72 h.
The subject of data set [6] is FaDu. In words: Cytotoxicity against human FaDu cells assessed as reduction in cell viability measured after 72 hrs by SRB assay. The format is functional, cell-based.
The test system of data set [7] is NIH3T3. The data set is described as follows: Cytotoxicity against mouse NIH3T3 cells assessed as reduction in cell viability measured after 72 hrs by SRB assay. As to conditions: NIH3T3, 72 h. The format is cell-based. Summed up:
(§1)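 Sulforhodamine B assay on human tumour lines A375 (epithelial melanoma), HT29 (colorectal adenocarcinoma), MCF-7 (breast adenocarcinoma), A2780 (ovarian carcinoma) and FaDu (squamous cell carcinoma). Non-malignant NIH 3T3 (mouse fibroblasts) and HEK293 (human embryonic kidney) cells were also tested. EC50 values are given as mean ± standard mean error.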

For data set [8], the system named is A-375. In words: Cytotoxicity against human A-375 cells assessed as reduction in cell viability upto 30 uM measured after 72 hrs by SRB assay. The format is functional, cell-based. The note with it: dose microM <=30, time 72.0 hrs. In a few lines: as §1
Data set [9] relates to HT-29. The data set is described as follows: Cytotoxicity against human HT-29 cells assessed as reduction in cell viability upto 30 uM measured after 72 hrs by SRB assay. The note with it: dose microM <=30, time 72.0 hrs. The format is functional, cell-based. In a few lines: as §1
Data set [10] deals with MCF7. In words: Cytotoxicity against human MCF7 cells assessed as reduction in cell viability upto 30 uM measured after 72 hrs by SRB assay. The format is functional, cell-based. As to conditions: dose microM <=30, time 72.0 hrs. In a few lines: as §1
The test system of data set [11] is A2780. In words: Cytotoxicity against human A2780 cells assessed as reduction in cell viability upto 30 uM measured after 72 hrs by SRB assay. The format is functional, cell-based. The note with it: dose microM <=30, time 72.0 hrs. Summed up:
as §1

In data set [12] the test system is FaDu. In words: Cytotoxicity against human FaDu cells assessed as reduction in cell viability upto 30 uM measured after 72 hrs by SRB assay. The format is functional, cell-based. As to conditions: dose microM <=30, time 72.0 hrs. In a few lines:
as §1

In data set [13] the test system is NIH3T3. In words: Cytotoxicity against mouse NIH3T3 cells assessed as reduction in cell viability upto 30 uM measured after 72 hrs by SRB assay. The format is cell-based. The note with it: nih3t3, 72 h. Summed up:
as §1

Data set [14] has as its system HEK293. The data set is described as follows: Cytotoxicity against human HEK293 cells assessed as reduction in cell viability upto 30 uM measured after 72 hrs by SRB assay. The format is cell-based. As to conditions: hek293, 72 h. Summed up:
as §1

Data set [15] in a line: Drug uptake in human A-375 cells measured after 24 hrs by fluorescence imaging analysis. The format is ADME, cell-based. The note with it: a-375, 24 h. In a few lines:
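Fluorescence imaging of cells after a prolonged 24 h incubation with compound, to judge entry into the cells.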

Data set [16] is described as follows: Drug uptake in Mitochondria of human A-375 cells at 5.4 uM measured after 12 hrs by Mito-tracker based fluorescence imaging analysis. The format is ADME. As to conditions: a-375, 12 h.
Data set [17] in a line: Drug uptake in endoplasmic reticulum of human A-375 cells at 5.4 uM measured after 12 hrs by ER-tracker based fluorescence imaging analysis. The format is ADME, subcellular. As to conditions: a-375, 12 h. Summed up: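 Living A375 cells were incubated with compound for 12 h, co-stained with ER-Tracker, and imaged by fluorescence microscopy. Compound, tracker and merged channels were compared for localisation in the endoplasmic reticulum.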

Active and inactive are the calls of the source. The rule behind the calls is not given here. A value given as a limit tells only on which side of the number the result lay.

Regarding `C=C(C)[C@@H]1CC[C@]2(C(=O)N3CCN(C(=O)C4=Cc5ccccc5N5C[N+](CC)(CC)N=C45)CC3)CC[C@]3(C)C(=CC[C@@H]4[C@@]5(C)CC[C@H](OC(C)=O)C(C)(C)[C@@H]5CC[C@]43C)[C@H]12`, the EC50 in the data set with HEK293 [1] is 16.5 µM; with A-375 [2] it was 20.8 µM; in the data set on HT-29 [3] it was 27 µM; in the data set on MCF7 [4], 18.1 µM; in the data set with A2780 [5], 14.1 µM; in the data set with FaDu [6], 28.2 µM. For the same compound, the EC50 with NIH3T3 [7] is more than 30 µM.

Take `CC1=CC(C)=C(C(=O)[O-])C2=N[N+]3(CCCCC3)CN12`: the result in the data set with A-375 [8], with HT-29 [9], with MCF7 [10], in the data set on A2780 [11] and in the data set with FaDu [12] was inactive. The EC50 in the data set on A-375 [2], in the data set with HT-29 [3], with MCF7 [4], in the data set on A2780 [5], in the data set with FaDu [6] and in the data set with NIH3T3 [7] was more than 30 µM in each case. The Activity result in the data set with NIH3T3 [13] and with HEK293 [14] was “Non-Toxic” each time. Besides, the Drug uptake result in [15] was “Not Active”.

As for `CC1=CC(C)=C(C(=O)[O-])C2=N[N+]3(CCCC3)CN12`, the outcome in the data set on A-375 [8], with HT-29 [9], in the data set with MCF7 [10], in the data set with A2780 [11] and in the data set on FaDu [12] was inactive. The EC50 with A-375 [2], in the data set with HT-29 [3], in the data set with MCF7 [4], in the data set on A2780 [5], in the data set on FaDu [6] and in the data set on NIH3T3 [7] was more than 30 µM in each case. The Activity entry in the data set on NIH3T3 [13] and in the data set with HEK293 [14] was “Non-Toxic” each time. The Drug uptake result in data set [15] is “Not Active”.

For the compound `CC1=CC(C)=C(C(=O)[O-])C2=N[N+]3(CCN(C)CC3)CN12`, the result in the data set on A-375 [8], in the data set on HT-29 [9], with MCF7 [10], with A2780 [11] and in the data set on FaDu [12] was inactive. Also, the EC50 with A-375 [2], in the data set with HT-29 [3], in the data set on MCF7 [4], in the data set with A2780 [5], with FaDu [6] and in the data set with NIH3T3 [7] was more than 30 µM throughout. Also, the Activity entry in the data set on NIH3T3 [13] and in the data set on HEK293 [14] was “Non-Toxic” in each case. Besides, in data set [15], the Drug uptake result is listed as “Not Active”.

Regarding `CCN(CC)c1ccc2c(-c3ccccc3C(=O)O)c3ccc(=[N+](CC)CC)cc-3oc2c1` [RHODAMINE], the EC50 in the data set on HEK293 [1], with A-375 [2], with HT-29 [3], in the data set with MCF7 [4], in the data set with A2780 [5] and in the data set on FaDu [6] was more than 30 µM in each case. Besides, in the data set on NIH3T3 [7], the EC50 was more than 30 µM.

`C=C(C)[C@@H]1CC[C@]2(C(=O)N3CCN(C(=O)C4=C(C)C=C(C)N5C[N+](CCCCCC)(CCCCCC)N=C45)CC3)CC[C@]3(C)[C@H](CC[C@@H]4[C@@]5(C)CC[C@H](OC(C)=O)C(C)(C)[C@@H]5CC[C@]43C)[C@@H]12.[Cl-]`: the EC50 with HEK293 [1] turned out to be 3 µM; in the data set on A-375 [2] it was 5.4 µM; in the data set with HT-29 [3], 7.5 µM; with MCF7 [4], 4.9 µM; in the data set with A2780 [5], 4.6 µM; with FaDu [6] it was 6 µM. Moreover, the EC50 in the data set on NIH3T3 [7] turned out to be 6.6 µM. Also, the Drug uptake result is on record as “Not Active” in data set [16] and “Active” in data set [17].

On to `C=C(C)[C@@H]1CC[C@]2(C(=O)N3CCN(C(=O)C4=C(C)C=C(C)N5C[N+](CCCCCCCCCCCC)(CCCCCCCCCCCC)N=C45)CC3)CC[C@]3(C)[C@H](CC[C@@H]4[C@@]5(C)CC[C@H](OC(C)=O)C(C)(C)[C@@H]5CC[C@]43C)[C@@H]12`, for which the EC50 stood at 13.3 µM in the data set with HEK293 [1]; 16.8 µM in the data set on A-375 [2]; 24.9 µM with HT-29 [3]; 15.7 µM with MCF7 [4]; 11 µM in the data set with A2780 [5]; 10.7 µM in the data set with FaDu [6]. Also, the EC50 in the data set on NIH3T3 [7] was more than 30 µM.

For the compound `C=C(C)[C@@H]1CC[C@]2(C(=O)NCCNC(=O)C3=Cc4ccccc4N4C[N+](CC)(CC)N=C34)CC[C@]3(C)C(=CC[C@@H]4[C@@]5(C)CC[C@H](OC(C)=O)C(C)(C)[C@@H]5CC[C@]43C)[C@H]12`, the EC50 in the data set with HEK293 [1] was 13.6 µM; with A-375 [2] it was 18.6 µM; with HT-29 [3], 26.8 µM; with MCF7 [4], 17.6 µM; in the data set with A2780 [5], 18.3 µM; in the data set on FaDu [6], 12.3 µM. For the same compound, the EC50 in the data set with NIH3T3 [7] came out at 17.4 µM.

As for `CCCCCCCC[N+]1(CCCCCCCC)CN2C(C)=CC(C)=C(C(=O)[O-])C2=N1`, the result with A-375 [8], with HT-29 [9], in the data set with MCF7 [10], in the data set with A2780 [11] and in the data set with FaDu [12] was inactive. Also, the EC50 in the data set with A-375 [2], in the data set with HT-29 [3], in the data set with MCF7 [4], in the data set with A2780 [5], in the data set with FaDu [6] and with NIH3T3 [7] was more than 30 µM throughout. In addition, the Activity entry in the data set on NIH3T3 [13] and in the data set with HEK293 [14] was “Non-Toxic” in each case. Moreover, the Drug uptake result in [15] is reported as “Not Active”.

A word on the EC50: it is the concentration at which the effect is half-maximal.

(Values after ChEMBL document CHEMBL4732060, “Cytotoxic triterpenoid-safirinium conjugates target the endoplasmic reticulum” (Eur J Med Chem, 2021).)
